Source: ChEMBL document CHEMBL3784960, “New 4-Functionalized Glutamate Analogues Are Selective Agonists at Metabotropic Glutamate Receptor Subtype 2 or Selective Agonists at Metabotropic Glutamate Receptor Group III” (J Med Chem, 2016)
Activity calls are given as the source filed them. The rule behind the calls is not given here.

Legend:
[1] = target: Metabotropic glutamate receptor 8 (Rattus norvegicus, UniProt P70579); experiment: Agonist activity at rat mGlu8 receptor expressed in HEK293 cells assessed as IP1 accumulation by IP-One functional assay; type: cell-based
Metabotropic glutamate receptor 8, sequence (P70579 whole entry): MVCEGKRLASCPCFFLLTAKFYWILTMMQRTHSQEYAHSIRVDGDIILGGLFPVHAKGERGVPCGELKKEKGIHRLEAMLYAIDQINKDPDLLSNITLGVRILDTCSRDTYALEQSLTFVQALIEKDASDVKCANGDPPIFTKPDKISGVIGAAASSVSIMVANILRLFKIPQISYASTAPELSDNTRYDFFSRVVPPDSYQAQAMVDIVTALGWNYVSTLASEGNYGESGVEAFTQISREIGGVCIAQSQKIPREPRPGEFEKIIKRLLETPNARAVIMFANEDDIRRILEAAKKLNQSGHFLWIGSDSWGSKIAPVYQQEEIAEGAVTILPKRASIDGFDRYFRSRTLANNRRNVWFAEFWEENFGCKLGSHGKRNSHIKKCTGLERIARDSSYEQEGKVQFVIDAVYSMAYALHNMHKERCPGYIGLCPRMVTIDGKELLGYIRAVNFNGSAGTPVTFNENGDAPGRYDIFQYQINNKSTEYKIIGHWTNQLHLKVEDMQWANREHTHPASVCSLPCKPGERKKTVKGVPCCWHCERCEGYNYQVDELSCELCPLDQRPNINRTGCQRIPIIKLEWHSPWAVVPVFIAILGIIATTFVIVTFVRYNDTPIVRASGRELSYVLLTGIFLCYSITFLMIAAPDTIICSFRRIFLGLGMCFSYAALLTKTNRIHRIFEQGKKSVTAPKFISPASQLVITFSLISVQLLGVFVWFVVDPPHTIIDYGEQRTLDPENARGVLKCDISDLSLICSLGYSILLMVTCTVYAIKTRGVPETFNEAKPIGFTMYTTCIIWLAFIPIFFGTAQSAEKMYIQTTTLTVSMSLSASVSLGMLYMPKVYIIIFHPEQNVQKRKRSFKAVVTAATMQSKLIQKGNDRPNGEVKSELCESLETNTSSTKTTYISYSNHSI
Summary of the method: (§1)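 HEK293 cells were transiently electroporated with the rat receptor plus a chimeric Gi/Gq protein for PLC coupling and EAAC1. Medium was replaced by Glutamax at least 2 h before agonist. IP1 accumulation was measured by HTRF 24 h post-transfection, at least in duplicate. EC50 ± SEM came from n = 4−6 experiments.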

[2] = target: T1, Excitatory amino acid transporter 1 (Homo sapiens, UniProt P43003); experiment: Inhibition of human EAAT1 assessed as [3H]Asp uptake
T1 sequence (P43003 whole entry): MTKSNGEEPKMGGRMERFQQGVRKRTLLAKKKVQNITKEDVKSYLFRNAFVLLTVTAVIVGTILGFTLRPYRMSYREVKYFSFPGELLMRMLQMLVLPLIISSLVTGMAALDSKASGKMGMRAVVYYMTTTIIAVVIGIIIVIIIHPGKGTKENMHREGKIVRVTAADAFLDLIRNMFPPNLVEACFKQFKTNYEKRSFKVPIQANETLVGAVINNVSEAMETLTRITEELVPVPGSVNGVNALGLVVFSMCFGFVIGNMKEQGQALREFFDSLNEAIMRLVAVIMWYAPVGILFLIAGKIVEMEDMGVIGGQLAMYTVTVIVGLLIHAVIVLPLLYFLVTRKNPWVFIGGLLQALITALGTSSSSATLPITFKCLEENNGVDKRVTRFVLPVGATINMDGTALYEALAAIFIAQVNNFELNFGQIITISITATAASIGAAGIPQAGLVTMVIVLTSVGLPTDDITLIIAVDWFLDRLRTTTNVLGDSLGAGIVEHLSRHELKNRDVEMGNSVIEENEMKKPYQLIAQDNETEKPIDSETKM

[3] = target: T2, Excitatory amino acid transporter 2 (Homo sapiens, UniProt P43004); experiment: Substrate activity at human EAAT2 assessed as [3H]Asp uptake measured up to 300 uM
T2 sequence (P43004 whole entry): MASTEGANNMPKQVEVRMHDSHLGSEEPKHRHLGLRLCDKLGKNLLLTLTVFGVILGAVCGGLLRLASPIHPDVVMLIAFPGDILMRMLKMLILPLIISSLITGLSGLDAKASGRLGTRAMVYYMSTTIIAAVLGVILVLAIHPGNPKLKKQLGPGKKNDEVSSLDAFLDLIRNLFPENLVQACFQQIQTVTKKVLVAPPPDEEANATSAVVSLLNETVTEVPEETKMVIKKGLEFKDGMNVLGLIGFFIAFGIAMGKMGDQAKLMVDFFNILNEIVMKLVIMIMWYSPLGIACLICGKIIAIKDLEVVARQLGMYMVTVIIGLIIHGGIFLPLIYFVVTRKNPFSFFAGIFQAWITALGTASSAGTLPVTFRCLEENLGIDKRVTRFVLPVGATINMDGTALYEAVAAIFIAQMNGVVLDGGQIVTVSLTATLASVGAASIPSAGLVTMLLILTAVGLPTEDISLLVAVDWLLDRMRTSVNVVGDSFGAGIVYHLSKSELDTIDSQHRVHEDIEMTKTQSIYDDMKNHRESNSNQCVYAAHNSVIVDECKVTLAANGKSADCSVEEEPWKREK

[4] = target: Metabotropic glutamate receptor 7 (Rattus norvegicus, UniProt P35400); experiment: Agonist activity at rat mGlu7 receptor expressed in HEK293 cells assessed as IP1 accumulation by IP-One functional assay; type: cell-based; summary of the method: as §1
Metabotropic glutamate receptor 7 (Rattus norvegicus, UniProt P35400), sequence (P35400 whole entry): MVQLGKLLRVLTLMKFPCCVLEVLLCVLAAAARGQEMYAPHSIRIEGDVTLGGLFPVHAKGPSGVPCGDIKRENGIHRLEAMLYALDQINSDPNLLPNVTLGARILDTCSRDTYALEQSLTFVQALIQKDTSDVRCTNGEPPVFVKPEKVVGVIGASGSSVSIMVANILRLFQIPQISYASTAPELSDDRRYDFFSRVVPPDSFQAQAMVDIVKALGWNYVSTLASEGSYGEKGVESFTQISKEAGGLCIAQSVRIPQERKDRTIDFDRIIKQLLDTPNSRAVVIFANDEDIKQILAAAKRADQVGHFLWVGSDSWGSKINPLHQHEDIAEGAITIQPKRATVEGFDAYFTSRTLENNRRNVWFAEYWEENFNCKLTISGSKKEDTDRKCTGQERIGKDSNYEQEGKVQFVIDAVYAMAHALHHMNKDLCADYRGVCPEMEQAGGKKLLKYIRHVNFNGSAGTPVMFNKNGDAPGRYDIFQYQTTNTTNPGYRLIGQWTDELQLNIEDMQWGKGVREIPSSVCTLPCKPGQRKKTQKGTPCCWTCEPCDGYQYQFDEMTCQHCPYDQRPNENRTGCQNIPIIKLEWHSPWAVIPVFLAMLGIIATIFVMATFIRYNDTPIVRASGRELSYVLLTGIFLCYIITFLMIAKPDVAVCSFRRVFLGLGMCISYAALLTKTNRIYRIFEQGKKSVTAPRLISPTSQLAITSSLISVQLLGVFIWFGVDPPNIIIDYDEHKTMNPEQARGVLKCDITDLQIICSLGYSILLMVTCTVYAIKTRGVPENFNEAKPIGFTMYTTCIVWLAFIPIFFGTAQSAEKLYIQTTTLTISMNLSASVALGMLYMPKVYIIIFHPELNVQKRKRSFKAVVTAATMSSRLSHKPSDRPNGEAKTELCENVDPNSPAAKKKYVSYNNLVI

[5] = Displacement of [3H]AMPA from rat synaptosome AMPA receptor after 30 mins by microplate scintillation counter analysis
[6] = target: T1, Excitatory amino acid transporter 1; experiment: Substrate activity at human EAAT1 assessed as [3H]Asp uptake measured up to 300 uM
[7] = target: T3, Metabotropic glutamate receptor 1 (Rattus norvegicus, UniProt P23385); experiment: Agonist activity at rat mGlu1 receptor expressed in HEK293 cells assessed as IP1 accumulation by IP-One functional assay; type: cell-based
Summary of the method: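 Rat group I receptor transiently electroporated into HEK293 with the EAAC1 glutamate transporter; medium switched to Glutamax at least 2 h before stimulation. IP1 was read by HTRF (IP-One kit) 24 h after transfection. Runs were at least in duplicate, with EC50 ± SEM from n = 4−6 experiments.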

[8] = target: T4, Excitatory amino acid transporter 3 (Homo sapiens, UniProt P43005); experiment: Inhibition of human EAAT3 assessed as [3H]Asp uptake
T4 sequence (P43005 whole entry): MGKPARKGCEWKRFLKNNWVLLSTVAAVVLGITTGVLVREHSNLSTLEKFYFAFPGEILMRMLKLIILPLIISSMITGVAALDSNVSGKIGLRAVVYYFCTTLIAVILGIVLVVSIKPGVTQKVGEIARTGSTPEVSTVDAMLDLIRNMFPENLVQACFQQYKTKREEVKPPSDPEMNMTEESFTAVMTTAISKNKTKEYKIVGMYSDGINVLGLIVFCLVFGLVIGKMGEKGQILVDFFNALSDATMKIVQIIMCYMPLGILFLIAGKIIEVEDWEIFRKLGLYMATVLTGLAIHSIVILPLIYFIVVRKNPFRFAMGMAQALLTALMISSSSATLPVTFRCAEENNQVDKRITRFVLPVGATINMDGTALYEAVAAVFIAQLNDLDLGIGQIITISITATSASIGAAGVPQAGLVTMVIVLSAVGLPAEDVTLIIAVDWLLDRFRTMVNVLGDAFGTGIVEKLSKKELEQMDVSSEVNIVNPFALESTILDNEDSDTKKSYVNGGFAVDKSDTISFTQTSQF

[9] = target: T5, Metabotropic glutamate receptor 2 (Rattus norvegicus, UniProt P31421); experiment: Agonist activity at rat mGlu2 receptor expressed in HEK293 cells assessed as IP1 accumulation by IP-One functional assay; type: cell-based
T5 sequence (P31421 whole entry): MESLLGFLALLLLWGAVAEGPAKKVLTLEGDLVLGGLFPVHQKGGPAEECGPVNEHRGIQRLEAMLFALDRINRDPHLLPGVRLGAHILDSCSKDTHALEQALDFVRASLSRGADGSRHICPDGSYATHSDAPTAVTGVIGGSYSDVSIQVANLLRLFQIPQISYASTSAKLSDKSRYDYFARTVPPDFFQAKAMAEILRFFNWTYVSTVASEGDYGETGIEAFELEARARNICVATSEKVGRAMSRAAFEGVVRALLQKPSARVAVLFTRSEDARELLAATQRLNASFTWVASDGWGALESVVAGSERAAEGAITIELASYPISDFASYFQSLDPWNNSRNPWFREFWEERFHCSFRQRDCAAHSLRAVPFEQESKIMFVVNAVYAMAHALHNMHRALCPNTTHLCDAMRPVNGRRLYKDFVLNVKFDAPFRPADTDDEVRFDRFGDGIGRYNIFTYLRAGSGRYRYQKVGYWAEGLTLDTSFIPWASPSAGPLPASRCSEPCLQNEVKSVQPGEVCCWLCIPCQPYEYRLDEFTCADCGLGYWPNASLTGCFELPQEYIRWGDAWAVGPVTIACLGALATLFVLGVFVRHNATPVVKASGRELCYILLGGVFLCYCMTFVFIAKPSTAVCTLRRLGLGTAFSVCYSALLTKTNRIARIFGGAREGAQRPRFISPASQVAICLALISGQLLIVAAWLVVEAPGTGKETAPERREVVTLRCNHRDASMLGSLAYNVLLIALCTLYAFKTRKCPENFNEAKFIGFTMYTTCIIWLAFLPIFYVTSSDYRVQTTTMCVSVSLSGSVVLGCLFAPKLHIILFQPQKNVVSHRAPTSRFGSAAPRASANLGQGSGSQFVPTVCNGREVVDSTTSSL
Summary of the method: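 HEK293 cells were transiently electroporated with the rat receptor plus a chimeric Gi/Gq protein for PLC coupling and EAAC1. Medium was replaced by Glutamax at least 2 h before agonist. IP1 accumulation was measured by HTRF 24 h post-transfection, at least in duplicate.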

[10] = target: Metabotropic glutamate receptor 6 (Rattus norvegicus, UniProt P35349); experiment: Agonist activity at rat mGlu6 receptor expressed in HEK293 cells assessed as IP1 accumulation by IP-One functional assay; type: cell-based; summary of the method: as §1
[11] = target: T5, Metabotropic glutamate receptor 2; experiment: Agonist activity at rat mGlu2 receptor by FRET based mGlu sensor assay
Summary of the method: (§2)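 Receptor carried an N-terminal SNAP-tag and was transfected into HEK293 cells. At 24 h, surface receptors were labelled for 1 h with 100 nM SNAP-Lumi4-Tb (donor) and 60 nM SNAP Green (acceptor), washed three times, then drug was added. Time-resolved FRET was recorded at 520 nm, at least in duplicate.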

[12] = Displacement of [3H]KA from rat synaptosome KA receptor after 60 mins by microplate scintillation counter analysis
[13] = target: T6, Metabotropic glutamate receptor 4 (Rattus norvegicus, UniProt P31423); experiment: Agonist activity at rat mGlu4 receptor expressed in HEK293 cells assessed as IP1 accumulation by IP-One functional assay; type: cell-based; summary of the method: as §1
[14] = target: T2, Excitatory amino acid transporter 2; experiment: Inhibition of human EAAT2 assessed as [3H]Asp uptake
[15] = target: T7, Metabotropic glutamate receptor 5 (Rattus norvegicus, UniProt P31424); experiment: Agonist activity at rat mGlu5 receptor expressed in HEK293 cells assessed as IP1 accumulation by IP-One functional assay; type: cell-based
T7 sequence (P31424 whole entry): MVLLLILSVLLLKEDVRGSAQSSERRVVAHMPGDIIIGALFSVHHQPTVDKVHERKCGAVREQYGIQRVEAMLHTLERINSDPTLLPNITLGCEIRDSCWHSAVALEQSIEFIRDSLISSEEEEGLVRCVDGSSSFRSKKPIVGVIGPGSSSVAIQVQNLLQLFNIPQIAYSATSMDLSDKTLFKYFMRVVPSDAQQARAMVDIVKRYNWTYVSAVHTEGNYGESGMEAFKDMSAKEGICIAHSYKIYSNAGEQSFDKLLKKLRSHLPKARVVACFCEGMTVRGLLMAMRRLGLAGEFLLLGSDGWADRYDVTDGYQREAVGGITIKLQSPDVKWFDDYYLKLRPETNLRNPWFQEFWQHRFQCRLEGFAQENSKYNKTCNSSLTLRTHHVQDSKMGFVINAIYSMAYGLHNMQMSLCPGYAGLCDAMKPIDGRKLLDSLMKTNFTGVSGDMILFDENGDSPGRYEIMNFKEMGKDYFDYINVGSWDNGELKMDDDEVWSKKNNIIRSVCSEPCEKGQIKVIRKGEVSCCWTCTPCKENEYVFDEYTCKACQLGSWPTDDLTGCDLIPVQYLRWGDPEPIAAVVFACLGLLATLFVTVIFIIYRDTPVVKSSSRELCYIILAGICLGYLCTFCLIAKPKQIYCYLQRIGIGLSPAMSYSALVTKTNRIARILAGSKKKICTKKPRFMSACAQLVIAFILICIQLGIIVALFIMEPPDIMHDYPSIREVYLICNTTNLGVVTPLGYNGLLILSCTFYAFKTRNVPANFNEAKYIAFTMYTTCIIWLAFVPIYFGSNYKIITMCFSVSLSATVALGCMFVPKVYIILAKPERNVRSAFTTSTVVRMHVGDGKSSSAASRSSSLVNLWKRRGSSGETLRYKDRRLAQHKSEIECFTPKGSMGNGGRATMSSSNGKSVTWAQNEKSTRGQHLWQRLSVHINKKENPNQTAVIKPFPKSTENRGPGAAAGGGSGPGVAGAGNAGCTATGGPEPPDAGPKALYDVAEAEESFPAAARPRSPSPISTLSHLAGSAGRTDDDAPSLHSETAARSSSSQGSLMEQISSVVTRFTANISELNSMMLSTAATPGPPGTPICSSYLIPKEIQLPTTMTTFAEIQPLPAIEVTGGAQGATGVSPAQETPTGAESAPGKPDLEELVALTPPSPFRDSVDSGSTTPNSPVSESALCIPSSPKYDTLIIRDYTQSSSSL

[16] = target: T8, Metabotropic glutamate receptor 3 (Rattus norvegicus, UniProt P31422); experiment: Agonist activity at rat mGlu3 receptor by FRET based mGlu sensor assay
Summary of the method: as §2, with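 “duplicate. EC50 ± SEM came from n = 4−6 experiments.” for “duplicate.”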

Glutamate NMDA receptor = experiment: Displacement of [3H]CGP from rat synaptosome NMDA receptor after 60 mins by microplate scintillation counter analysis; type: protein-complex assay
[17] = target: T5, Metabotropic glutamate receptor 2; experiment: Agonist activity at rat mGlu2 receptor expressed in HEK293 cells by [35S]GTP-gamma binding assay; type: cell-based
[18] = target: T3, Metabotropic glutamate receptor 1; experiment: Agonist activity at rat mGlu1 receptor expressed in HEK293 cells by intracellular Ca2+ mobilization assay; type: functional, cell-based
[19] = target: T7, Metabotropic glutamate receptor 5; experiment: Agonist activity at rat mGlu5 receptor expressed in HEK293 cells by intracellular Ca2+ mobilization assay; type: functional, cell-based
[20] = target: T6, Metabotropic glutamate receptor 4; experiment: Agonist activity at rat mGlu4 receptor expressed in HEK293 cells assessed as inhibition of forskolin stimulated cAMP production; type: functional, cell-based
[21] = target: Metabotropic glutamate receptor 7 (Homo sapiens, UniProt Q14831); experiment: Agonist activity at human mGlu7 receptor expressed in HEK293 assessed as inhibition of forskolin stimulated cAMP production; type: functional, cell-based
Metabotropic glutamate receptor 7 (Homo sapiens, UniProt Q14831), sequence (Q14831 whole entry): as the sequence (P35400 whole entry) above, with G5R, V27A, H454N, T488S, S520A, N578D counted along it

[22] = target: T8, Metabotropic glutamate receptor 3; experiment: Agonist activity at rat mGlu3 receptor expressed in HEK293 cells by [35S]GTP-gamma binding assay; type: cell-based
[23] = target: Metabotropic glutamate receptor 2 (Homo sapiens) (UniProt Q14416); experiment: Agonist activity at mGlu2 receptor (unknown origin) assessed as IP1 accumulation preincubated with 3 uM LY341495 for 20 mins followed by addition of 1 mM of compound by IP-One functional assay
Summary of the method: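 Single-dose test in HEK293 cells cotransfected with rat receptor, chimeric Gi/Gq and EAAC1. Cells were pretreated with 3 μM LY341495 for 20 min at 37 °C, washed twice, then stimulated with 1 mM compound. IP1 was read by HTRF 24 h post-transfection. Comparison was against vehicle by one-way ANOVA with Dunnett's test.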

[24] = target: Metabotropic glutamate receptor 3 (Rattus norvegicus) (UniProt P31422); experiment: Agonist activity at mGlu3 receptor (rat) assessed as IP1 accumulation preincubated with 3 uM LY341495 for 20 mins followed by addition of 1 mM of compound by IP-One functional assay

SMILES	EC50 [1] [µM]	EC50 [10] [µM]	EC50 [11] [µM]	EC50 [13] [µM]	EC50 [16] [µM]	EC50 ([17]; read-out: EC50) [µM]	EC50 [18] [µM]	EC50 [19] [µM]	EC50 [20] [µM]	EC50 [21] [µM]	EC50 [22] [µM]	also measured
N[C@@H](C[C@@]1(C(=O)O)C[C@H]1C(=O)O)C(=O)O	> 1000	> 1000	> 1000	> 1000	> 1000							IC50 [2]: > 300 µM; Activity [3]: inactive; EC50 [4]: > 1000 µM; IC50 [5]: > 100 µM; Activity [6]: inactive; EC50 [7]: > 1000 µM; IC50 [8]: > 300 µM; EC50 [9]: > 1000 µM; IC50 [12]: > 100 µM; IC50 [14]: > 300 µM; EC50 [15]: > 1000 µM; Ki (Glutamate NMDA receptor): > 100 µM
N[C@@H](C[C@@H](CC(=O)O)C(=O)O)C(=O)O						> 1000	> 1000	> 1000	> 1000	> 1000	> 1000	
N[C@H](C(=O)O)C1[C@@H](C(=O)O)[C@@H]1C(=O)O (stereo partly drawn)			0.35		0.08							
N[C@@H](CCC(=O)O)C(=O)O [GLUTAMIC ACID]	14	65.1		9.49	3.4					1.18	0.06	
N[C@@H](C[C@]1(C(=O)O)C[C@@H]1C(=O)O)C(=O)O	> 1000	> 1000	119	> 1000	> 1000							IC50 [2]: > 300 µM; Activity [3]: inactive; EC50 [4]: > 1000 µM; Activity [23]: Active; IC50 [5]: > 100 µM; Activity [6]: inactive; EC50 [7]: > 1000 µM; IC50 [8]: > 300 µM; EC50 [9]: 33.7 µM; IC50 [12]: > 100 µM; IC50 [14]: > 300 µM; EC50 [15]: > 1000 µM; Activity [24]: inactive; Ki (Glutamate NMDA receptor): > 100 µM
CNC(=O)CC[C@H](C[C@H](N)C(=O)O)C(=O)O						> 1000	> 1000	> 1000	> 1000			
N[C@@H](C[C@@H](CCC(=O)NO)C(=O)O)C(=O)O						> 1000	> 1000	> 1000	> 1000	> 1000	> 1000	
NCCC[C@H](C[C@H](N)C(=O)O)C(=O)O						49	> 1000	> 1000	> 1000	> 1000	> 1000	EC50 ([17]; read-out: pEC50 (converted)): 4.9 µM
CN(O)C(=O)CC[C@H](C[C@H](N)C(=O)O)C(=O)O						> 1000	> 1000	> 1000	> 1000	> 1000	> 1000	
